Assay results collected from several papers.
Protocols differ between the studies behind these lines.
Target: SRSF protein kinase 1 (SRPK1, Homo sapiens, UniProt Q96SB4)

CN(c1nccc(-c2cnn3ncccc23)n1)C1CC1
remaining binding (binding; 1 µM): 88%

O=C(Nc1c[nH]nc1C(=O)NC1CCNCC1)c1cc(F)cc(F)c1
remaining binding (binding, competition with immobilised ligand; 1 µM): 100%

C[C@@H]1CCN(c2nccc(-c3cnn4ncccc34)n2)C1
remaining binding (binding; 1 µM): 98%

COc1cnc(Nc2cccc(S(N)(=O)=O)c2)nc1N1CCN(c2ccccc2)CC1
remaining binding (binding, competition with immobilised ligand; 1 µM): 65%

O=C(c1ccc(Nc2ncc(Cl)c(-c3cc4ccccc4s3)n2)cc1)N1CCC(N2CCCC2)CC1
remaining binding (binding, competition with immobilised ligand; 1 µM): 100%

N#Cc1ccc(Nc2ccc3[nH]c(=O)[nH]c3c2)c(Cl)c1
remaining binding (cell-free assay, competition with immobilised ligand; 1 µM): 95%

CC1CCCN1c1nccc(-c2cnn3ncccc23)n1 (stereo not drawn)
remaining binding (binding; 1 µM): 94%

O=C(c1ccc(Nc2nccc(-c3cc4ccccc4s3)n2)cc1)N1CCC(N2CCCC2)CC1
remaining binding (binding, competition with immobilised ligand; 1 µM): 86%

N[C@@H]1CCN(c2nccc(-c3cnn4ncccc34)n2)C1
remaining binding (binding; 1 µM): 92%

O=C(O)[C@H]1[C@H](Cn2nnc3ccccc3c2=O)CC[C@@H]1C(=O)c1ccc(OCCC2CCOCC2)cc1
remaining binding (cell-free assay, competition with immobilised ligand; 1 µM): 79%

CN(C)c1nccc(-c2cnn3ncccc23)n1
remaining binding (binding; 1 µM): 100%

O=C(c1ccc(Nc2ncc(Cl)c(-c3ccc(Cl)s3)n2)cc1)N1CCC(N2CCCC2)CC1
remaining binding (binding, competition with immobilised ligand; 1 µM): 93%

CCN1CCN(Cc2ccc(C(=O)Nc3ccc(C)c(Oc4ccc5c(c4)CC(=O)N5)c3)cc2C(F)(F)F)CC1
remaining binding (binding, competition with immobilised ligand; 1 µM): 98%

Cc1noc([C@H]2C[C@@H](c3ccc(C(F)(F)F)cc3)CN(C(=O)N3CCS(=O)(=O)C3)C2)n1
remaining binding (cell-free assay, competition with immobilised ligand; 1 µM): 100%

C=CC(=O)N1CCC(C(=O)NCC(=O)N2CCN(c3nc(-c4cnc(N)nc4C(F)F)nc(N4CCOCC4)n3)CC2)CC1
remaining binding (binding, competition with immobilised ligand; 1 µM): 75%

O=C(Nc1cccnn1)N1CC(C/C=C/c2cncc(Oc3ccc(C(F)(F)F)cn3)n2)C1
remaining binding (cell-free assay, competition with immobilised ligand; 1 µM): 82%

C[C@@H](c1ccc(-n2cnc3c(N)ncnc32)cc1)N1CCc2nn(C)c(Cc3ccccc3)c2C1=O
remaining binding (binding, competition with immobilised ligand; 0.1 µM): 100%

CNC(=O)Nc1ccc2c(c1)[C@@]1(CC2)OC(=O)N(CC(=O)N(Cc2ccc(F)cc2)[C@@H](C)C(F)(F)F)C1=O
remaining binding (cell-free assay, competition with immobilised ligand; 1 µM): 100%

CN(C)c1ncc(F)c(-c2cnn3ncccc23)n1
remaining binding (binding; 1 µM): 95%

CNCc1ccccc1-c1csc([C@H](C)Nc2nc(C)nc3cc(OC)c(OC)cc23)c1
remaining binding (cell-free assay, competition with immobilised ligand; 1 µM): 100%

FC(F)(F)Oc1cccc(-c2cnc3ccc(-c4ccncc4)nn23)c1
remaining binding (binding, competition with immobilised ligand; 5 µM): 70%
